Measured values taken from ChEMBL document CHEMBL1144684, “Evaluation of a series of naphthamides as potent, orally active vascular endothelial growth factor receptor-2 tyrosine kinase inhibitors” (J Med Chem, 2008).
Calls of active or inactive are those of the source. The calls are words filed in the database; no cut-off is given here.

Experiments:
[1] = target: Tyrosine-protein kinase Lyn (Homo sapiens, UniProt P07948); assay: Inhibition of Lyn
Angiopoietin-1 receptor = Angiopoietin-1 receptor (Homo sapiens, UniProt Q02763); assay: Inhibition of Tie2
[2] = Oral bioavailability in cynomolgus monkey at 2 mg/kg; format: ADME, organism-based, Macaca fascicularis; conditions: in vivo
Outline: (§1)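 Oral suspension dosing; vehicles: mouse 10 mg/kg in OraPlus, dog 0.5 mg/kg in 1% Tween-80/2% HPMC/97% water, cynomolgus monkey 2 mg/kg.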

Calu-6 (Homo sapiens) [3] = assay: Antitumor activity in human Calu6 cell xenografted CD1 nu/nu mouse assessed as inhibition of tumor growth at 60 mg/kg, po qd for 14 days; conditions: Calu-6, po, 336 h, read-out: TGI
[4] = AUC (0 to 24 hrs) in dog at 0.5 mg/kg, po; format: ADME, organism-based, Canis lupus familiaris; set-up: time < 24 hr, dose 0.5 mg/kg, route oral; conditions: plasma
Outline: (§2)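 Compound given iv and po as single doses; vehicles: mouse iv PEG 400, po OraPlus; dog iv DMSO, po 1% Tween-80/2% HPMC/97% water; cynomolgus iv propylene glycol, po suspension.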

[5] = Cmax in Sprague-Dawley rat at 2 mg/kg, po; format: ADME, organism-based; set-up: dose 2 mg/kg, route oral; conditions: in vivo
Outline: (§3)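 Male Sprague–Dawley rats dosed iv via femoral vein as DMSO solution (1 or 0.5 mg/kg) or po by gavage as OraPlus suspension (pH 2.0–2.2 with methanesulfonic acid; 10 or 2 mg/kg). Serial jugular blood over 12–24 h; plasma acetonitrile precipitation, LC-MS/MS (MRM) with internal standard; noncompartmental parameters.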

Calu-6 (Homo sapiens) [6] = assay: Antitumor activity in human Calu6 cell xenografted CD1 nu/nu mouse assessed as inhibition of tumor growth at 6 mg/kg, po qd for 14 days; conditions: Calu-6, po, 336 h, read-out: TGI
[7] = Oral bioavailability in Sprague-Dawley rat at 2 mg/kg; format: ADME, organism-based; conditions: in vivo
Outline: (§4)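 Male Sprague–Dawley rats dosed iv at 0.5 mg/kg as DMSO solution or po at 2 mg/kg as suspension in 100% OraPlus. Serial jugular blood, plasma LC-MS/MS quantitation, noncompartmental analysis.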

[8] = Clearance in mouse at 2 mg/kg, iv; format: ADME, organism-based; set-up: dose 2 mg/kg, route intravenous; conditions: in vivo; outline: as §2
[9] = Mean residence time in mouse at 2 mg/kg, iv; format: ADME, organism-based; set-up: dose 2 mg/kg, route intravenous; conditions: in vivo
Outline: (§5)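 Intravenous dosing of male/unspecified animals per species; vehicles: mouse 2 mg/kg in Peg 400, dog 0.5 mg/kg in DMSO, cynomolgus monkey 0.5 mg/kg in propylene glycol. Parameters from plasma concentration–time data by noncompartmental analysis.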

[10] = Clearance in dog at 0.5 mg/kg, iv; format: ADME, organism-based, Canis lupus familiaris; set-up: dose 0.5 mg/kg, route intravenous; conditions: in vivo; outline: as §2
[11] = Volume of distribution at steady state in Sprague-Dawley rat at 0.5 mg/kg, iv; format: ADME, organism-based; set-up: dose 0.5 mg/kg, route intravenous; conditions: in vivo, read-out: Vdss; outline: as §4
Mus musculus [12] = assay: Inhibition of VEGF-induced vascular permeability in HEK293 cells over expressing mouse recombinant VEGF implanted in CD1 nu/nu mouse assessed as Matrigel plug at 30 mg/kg, po after 6 hrs; format: functional, organism-based; set-up: dose 30 mg/kg
Outline: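 HEK293 cells transfected with murine VEGF (or empty vector) were suspended in Matrigel and injected sc into the ventral surface of CD-1 nu/nu mice. At 24 h post-implant, a single oral gavage dose was given as an OraPlus suspension (or vehicle). After 6 h, Evans blue dye was quantified in 1 cm2 of skin over the plug. Plasma was sampled at 6 h; n = 5/group.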

[13] = Half life in cynomolgus monkey at 2 mg/kg, po; format: ADME, organism-based, Macaca fascicularis; set-up: dose 2 mg/kg, route oral; conditions: in vivo; outline: as §2
[14] = AUC (0 to infinity) in Sprague-Dawley rat at 2 mg/kg, po; format: ADME, organism-based; set-up: time infinity, dose 2 mg/kg, route oral; conditions: plasma; outline: as §3
[15] = Tmax in cynomolgus monkey at 2 mg/kg, po; format: ADME, organism-based, Macaca fascicularis; set-up: dose 2 mg/kg, route oral; conditions: in vivo; outline: as §1
[16] = AUC (0 to 24 hrs) in human HT29 cell xenografted CD1 nu/nu mouse at 10 mg/kg, po qd; format: ADME, organism-based, HT-29; set-up: time < 24 hr, dose 10 mg/kg, route oral; conditions: in vivo
Liver microsomes [17] = assay: Metabolic stability assessed as covalent binding in absence of NADPH in human liver microsomes at 10 uM after 1 hr; format: ADME, Microsome
Outline: (§6)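 14C-labelled compound at 10 µM with human or rat liver microsomes (1 mg/mL) in 0.1 M potassium phosphate pH 7.4, with or without 1 mM NADPH and 1 mM glutathione, 60 min; quenched with ice-cold acetonitrile. Pellet washed with 80% methanol and ethanol/ether, solubilized, protein by BCA, radioactivity by scintillation counting.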

[18] = Cmax in cynomolgus monkey at 2 mg/kg, po; format: ADME, organism-based, Macaca fascicularis; set-up: dose 2 mg/kg, route oral; conditions: in vivo; outline: as §2
[19] = target: Platelet-derived growth factor receptor alpha (Homo sapiens) (UniProt P16234); assay: Inhibition of PDGFRalpha
Platelet-derived growth factor receptor alpha (Homo sapiens), sequence (P16234 whole entry): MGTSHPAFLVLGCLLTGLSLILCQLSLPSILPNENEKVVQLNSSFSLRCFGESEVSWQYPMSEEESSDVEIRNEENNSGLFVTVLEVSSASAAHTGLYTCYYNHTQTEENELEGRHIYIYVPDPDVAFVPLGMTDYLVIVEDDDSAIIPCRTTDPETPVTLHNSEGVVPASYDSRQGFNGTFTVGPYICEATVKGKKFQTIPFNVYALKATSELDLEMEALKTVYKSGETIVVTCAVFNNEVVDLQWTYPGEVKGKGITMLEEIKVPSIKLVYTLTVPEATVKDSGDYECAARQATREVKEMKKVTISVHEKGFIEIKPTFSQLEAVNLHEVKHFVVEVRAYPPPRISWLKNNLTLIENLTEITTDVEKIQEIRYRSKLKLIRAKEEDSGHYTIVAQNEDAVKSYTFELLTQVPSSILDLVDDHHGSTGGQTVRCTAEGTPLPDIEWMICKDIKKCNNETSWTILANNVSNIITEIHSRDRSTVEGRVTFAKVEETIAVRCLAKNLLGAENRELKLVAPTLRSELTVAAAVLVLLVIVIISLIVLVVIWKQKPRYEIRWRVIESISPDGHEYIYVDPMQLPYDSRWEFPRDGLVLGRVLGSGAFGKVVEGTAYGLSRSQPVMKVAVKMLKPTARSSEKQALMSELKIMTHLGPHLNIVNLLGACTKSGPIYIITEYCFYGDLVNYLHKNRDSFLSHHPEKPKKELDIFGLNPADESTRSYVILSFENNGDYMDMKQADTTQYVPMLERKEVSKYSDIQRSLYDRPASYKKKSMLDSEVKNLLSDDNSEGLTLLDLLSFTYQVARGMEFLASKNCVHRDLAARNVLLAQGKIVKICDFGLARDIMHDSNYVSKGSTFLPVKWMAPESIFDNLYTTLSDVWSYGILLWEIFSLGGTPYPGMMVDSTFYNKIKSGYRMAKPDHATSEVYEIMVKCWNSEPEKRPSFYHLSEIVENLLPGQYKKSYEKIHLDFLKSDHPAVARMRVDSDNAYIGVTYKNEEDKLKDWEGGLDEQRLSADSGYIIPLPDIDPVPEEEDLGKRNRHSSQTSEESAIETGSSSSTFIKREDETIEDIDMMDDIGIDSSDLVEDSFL

Aurora kinase A = target: T1, Aurora kinase A (Homo sapiens, UniProt O14965); assay: Inhibition of Aurora A
T1 sequence (O14965 whole entry): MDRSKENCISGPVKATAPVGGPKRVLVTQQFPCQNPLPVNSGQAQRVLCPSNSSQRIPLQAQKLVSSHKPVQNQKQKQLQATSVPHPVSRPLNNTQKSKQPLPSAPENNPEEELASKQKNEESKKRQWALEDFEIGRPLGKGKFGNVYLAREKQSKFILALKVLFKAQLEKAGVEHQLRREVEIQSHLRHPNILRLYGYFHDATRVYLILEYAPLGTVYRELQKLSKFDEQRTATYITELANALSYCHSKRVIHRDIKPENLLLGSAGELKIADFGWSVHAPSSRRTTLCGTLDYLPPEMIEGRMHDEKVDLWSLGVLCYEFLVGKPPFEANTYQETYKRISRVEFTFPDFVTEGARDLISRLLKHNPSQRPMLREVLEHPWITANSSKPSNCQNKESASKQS

[20] = Clearance in Sprague-Dawley rat at 0.5 mg/kg, iv; format: ADME, organism-based; set-up: dose 0.5 mg/kg, route intravenous; conditions: in vivo; outline: as §3
[21] = target: Tyrosine-protein kinase ABL1 (Homo sapiens, UniProt P00519)
Tyrosine-protein kinase ABL1, sequence (P00519 whole entry): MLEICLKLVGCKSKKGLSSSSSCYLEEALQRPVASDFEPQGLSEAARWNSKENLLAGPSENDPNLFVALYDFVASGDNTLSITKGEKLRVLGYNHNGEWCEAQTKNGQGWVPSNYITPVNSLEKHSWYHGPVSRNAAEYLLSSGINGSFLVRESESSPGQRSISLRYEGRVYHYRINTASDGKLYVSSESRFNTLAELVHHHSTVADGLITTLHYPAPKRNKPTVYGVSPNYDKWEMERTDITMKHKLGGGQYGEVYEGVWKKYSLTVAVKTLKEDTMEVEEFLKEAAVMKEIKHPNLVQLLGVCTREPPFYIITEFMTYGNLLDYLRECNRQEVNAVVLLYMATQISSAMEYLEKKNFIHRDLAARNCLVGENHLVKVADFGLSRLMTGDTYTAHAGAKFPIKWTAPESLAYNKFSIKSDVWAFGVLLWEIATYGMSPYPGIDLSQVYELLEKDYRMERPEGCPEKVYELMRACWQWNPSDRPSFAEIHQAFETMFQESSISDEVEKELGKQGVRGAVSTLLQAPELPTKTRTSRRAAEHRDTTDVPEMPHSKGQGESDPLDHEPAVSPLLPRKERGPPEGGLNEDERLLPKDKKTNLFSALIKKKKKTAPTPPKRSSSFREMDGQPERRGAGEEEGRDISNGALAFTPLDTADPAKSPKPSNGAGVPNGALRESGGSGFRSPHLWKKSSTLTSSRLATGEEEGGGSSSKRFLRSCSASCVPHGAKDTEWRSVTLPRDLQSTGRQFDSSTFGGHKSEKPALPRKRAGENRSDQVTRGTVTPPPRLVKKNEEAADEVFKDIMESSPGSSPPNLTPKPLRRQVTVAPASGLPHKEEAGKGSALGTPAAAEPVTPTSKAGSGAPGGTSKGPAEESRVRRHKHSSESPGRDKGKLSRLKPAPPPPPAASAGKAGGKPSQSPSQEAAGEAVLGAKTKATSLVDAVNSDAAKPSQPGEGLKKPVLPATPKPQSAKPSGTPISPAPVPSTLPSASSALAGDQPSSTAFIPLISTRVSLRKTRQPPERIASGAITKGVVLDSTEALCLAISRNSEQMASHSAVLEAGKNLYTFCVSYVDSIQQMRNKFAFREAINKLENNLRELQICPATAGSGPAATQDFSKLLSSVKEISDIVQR

[22] = Mean residence time in dog at 0.5 mg/kg, iv; format: ADME, organism-based, Canis lupus familiaris; set-up: dose 0.5 mg/kg, route intravenous; conditions: in vivo; outline: as §5
[23] = target: Vascular endothelial growth factor receptor 1 (Homo sapiens, UniProt P17948); assay: Inhibition of human VEGFR1
Vascular endothelial growth factor receptor 1, sequence (P17948 whole entry): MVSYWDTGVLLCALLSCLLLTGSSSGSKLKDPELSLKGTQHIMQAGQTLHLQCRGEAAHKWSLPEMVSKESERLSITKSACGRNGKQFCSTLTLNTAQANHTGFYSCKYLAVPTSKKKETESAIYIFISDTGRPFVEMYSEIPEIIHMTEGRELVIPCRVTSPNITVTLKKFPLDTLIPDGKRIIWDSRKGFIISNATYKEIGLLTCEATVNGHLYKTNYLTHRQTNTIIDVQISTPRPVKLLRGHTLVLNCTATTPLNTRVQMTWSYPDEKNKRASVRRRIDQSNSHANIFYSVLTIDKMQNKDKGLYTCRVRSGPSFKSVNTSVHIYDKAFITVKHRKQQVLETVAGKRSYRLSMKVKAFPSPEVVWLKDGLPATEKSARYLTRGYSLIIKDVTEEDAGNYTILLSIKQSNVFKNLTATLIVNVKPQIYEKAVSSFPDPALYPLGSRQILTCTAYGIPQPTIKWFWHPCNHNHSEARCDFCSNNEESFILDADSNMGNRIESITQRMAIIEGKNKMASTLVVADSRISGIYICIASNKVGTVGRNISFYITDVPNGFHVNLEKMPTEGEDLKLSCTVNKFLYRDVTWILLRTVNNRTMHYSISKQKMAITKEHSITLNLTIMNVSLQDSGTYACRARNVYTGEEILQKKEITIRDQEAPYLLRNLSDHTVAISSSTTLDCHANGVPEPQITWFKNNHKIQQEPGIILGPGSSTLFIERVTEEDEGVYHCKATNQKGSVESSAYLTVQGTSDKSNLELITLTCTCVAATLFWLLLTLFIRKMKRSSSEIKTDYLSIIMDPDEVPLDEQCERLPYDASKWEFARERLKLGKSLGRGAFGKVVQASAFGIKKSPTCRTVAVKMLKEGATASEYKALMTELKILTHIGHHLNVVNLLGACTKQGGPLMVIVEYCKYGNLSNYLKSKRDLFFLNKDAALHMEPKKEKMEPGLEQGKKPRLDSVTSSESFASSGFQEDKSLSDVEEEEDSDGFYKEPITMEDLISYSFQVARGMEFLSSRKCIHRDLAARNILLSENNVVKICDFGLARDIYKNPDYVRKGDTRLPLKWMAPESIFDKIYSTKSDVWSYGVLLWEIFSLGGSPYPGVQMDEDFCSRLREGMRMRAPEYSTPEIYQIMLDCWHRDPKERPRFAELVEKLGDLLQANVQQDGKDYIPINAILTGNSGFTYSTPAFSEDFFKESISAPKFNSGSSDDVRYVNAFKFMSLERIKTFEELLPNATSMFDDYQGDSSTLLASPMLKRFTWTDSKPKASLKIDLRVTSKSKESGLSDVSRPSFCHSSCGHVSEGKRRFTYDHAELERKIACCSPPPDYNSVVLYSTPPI

Liver microsomes [24] = assay: Metabolic stability assessed as covalent binding in presence of NADPH and GSH in rat liver microsomes at 10 uM after 1 hr; format: ADME, Microsome; outline: as §6
[25] = AUC (0 to 24 hrs) in mouse at 10 mg/kg, po; format: ADME, organism-based; set-up: time < 24 hr, dose 10 mg/kg, route oral; conditions: plasma; outline: as §2
Mus musculus [26] = assay: Cmax in mouse at 10 mg/kg, po; format: ADME, organism-based; set-up: dose 10 mg/kg, route oral; conditions: in vivo; outline: as §2
Liver microsomes [27] = assay: Metabolic stability assessed as covalent binding in absence of NADPH in rat liver microsomes at 10 uM after 1 hr; format: ADME, Microsome; outline: as §6
[28] = AUC in VEGF-soaked disk implanted in Sprague-Dawley rat; format: ADME, organism-based; conditions: plasma
[29] = Protein binding in mouse plasma; format: ADME, cell-free; conditions: read-out: PPB (converted)
Outline: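 Compound spiked into plasma at 5 µg/mL (12.9 µM) from a DMSO stock, incubated 37 °C 15 min, then ultracentrifuged 3 h at 37 °C. Supernatant below lipid layer measured by LC-MS (n = 6) against QC in plasma filtrate; % bound = 1 − (centrifuged concentration / mean QC) × 100.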

Liver microsomes [30] = assay: Metabolic stability assessed as covalent binding in presence of NADPH in human liver microsomes at 10 uM after 1 hr; format: ADME, Microsome; outline: as §6

Tyrosine-protein kinase Lyn, sequence (P07948 whole entry): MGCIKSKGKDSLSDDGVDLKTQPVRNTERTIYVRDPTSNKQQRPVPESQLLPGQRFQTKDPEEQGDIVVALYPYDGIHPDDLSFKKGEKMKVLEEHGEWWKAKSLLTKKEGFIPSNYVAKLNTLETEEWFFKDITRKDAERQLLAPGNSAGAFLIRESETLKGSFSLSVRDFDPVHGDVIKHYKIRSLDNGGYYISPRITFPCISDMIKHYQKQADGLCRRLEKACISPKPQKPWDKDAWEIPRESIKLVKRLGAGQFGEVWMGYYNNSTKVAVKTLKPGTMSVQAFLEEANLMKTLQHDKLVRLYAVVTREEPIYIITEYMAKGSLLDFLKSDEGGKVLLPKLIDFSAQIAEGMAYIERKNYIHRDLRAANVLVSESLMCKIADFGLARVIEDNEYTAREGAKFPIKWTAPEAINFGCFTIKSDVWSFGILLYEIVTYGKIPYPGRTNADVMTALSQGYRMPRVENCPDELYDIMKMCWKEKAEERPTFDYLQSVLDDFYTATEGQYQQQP

Structure (SMILES): COc1cc2nccc(Oc3ccc4c(C(N)=O)cccc4c3)c2cc1OC
- IC50 [1]: 0.088 µM
- IC50 (Angiopoietin-1 receptor): 25 µM
- bioavailability [2]: 51%
- inhibition in vivo at 60 mg/kg (Calu-6 (Homo sapiens) [3]): 88%
- AUC(0-t) at 24 h [4]: 3650 ng·h/mL
- Cmax [5]: 1690 ng/mL
- inhibition in vivo at 6 mg/kg (Calu-6 (Homo sapiens) [6]): 52%
- bioavailability [7]: 96%
- clearance [8]: 42.4 mL/min/kg
- MRT [9]: 2.3 h
- clearance [10]: 1.72 mL/min/kg
- Vd [11]: 1.06 L/kg
- Cp (Mus musculus [12]): 2.3 µM
- half-life [13]: 13 h
- AUC(0-inf) [14]: 8450 ng·h/mL
- Tmax [15]: 0.83 h
- AUC at 24 h [16]: 3.9 µM·h
- Stability (Liver microsomes [17]): 14 pmol/mg/h
- Cmax [18]: 1050 ng/mL
- Activity [19]: Active
- IC50 (Aurora kinase A): 5 µM
- clearance [20]: 3.73 mL/min/kg
- IC50 [21]: 0.11 µM
- MRT [22]: 18 h
- Activity [23]: Active
- Stability (Liver microsomes [24]): 3.2 pmol/mg/h
- AUC(0-t) at 24 h [25]: 1500 ng·h/mL
- Cmax (Mus musculus [26]): 890 ng/mL
- Stability (Liver microsomes [27]): 14 pmol/mg/h
- AUC [28]: 0.48 µM·h
- fraction unbound [29]: 0.027
- Stability (Liver microsomes [30]): 36 pmol/mg/h
